Measured values as given in ChEMBL document CHEMBL1134602, “A new class of symmetric bisbenzimidazole-based DNA minor groove-binding agents showing antitumor activity” (J Med Chem, 2001).

Legend:
[1] = tested on: SK-OV-3; test: Antitumor activity of compound for 96-h exposure in SKOV-3 human ovarian cell line; type: functional, cell-based; conditions: SK-OV-3, 96 h
Outline: (§1)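 Cells grown as monolayers in DMEM with 10% fetal bovine serum, 2 mM glutamine and 0.5 µg/mL hydrocortisone, in 6% CO2. Seeded at 3000-5000/well and attached overnight. Serial drug dilutions (compound dissolved in 10% DMSO) added to quadruplicate wells, 96 h. Fixed with TCA, stained with SRB, absorbance read at 540 nm. IC50 is the concentration giving 50% of control absorbance. Resistance factor is resistant-subline IC50 divided by parent IC50.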

[2] = tested on: A2780cisR; test: Antitumor activity of compound for 96-h exposure in A2780cisR (acquired resistance to cisplatin) human ovarian cell line; type: functional, cell-based; outline: as §1
[3] = tested on: CH1; test: Antitumor activity of compound for 96-h exposure in CH1 human ovarian cell line; type: functional, cell-based; conditions: CH1, 96 h; outline: as §1
[4] = tested on: A2780; test: Antitumor activity of compound for 96-h exposure in A2780 human ovarian cell line; type: functional, cell-based; conditions: A2780, 96 h; outline: as §1
[5] = tested on: Mus musculus; test: Activity was determined in sc human tumor xenograft (hallow fiber) assays, adult female nude mice; type: functional
[6] = tested on: Mus musculus; test: Activity was determined in ip human tumor xenograft (hallow fiber) assays in adult female nude mice; type: functional
[7] = organism: Mus musculus; test: Total score was determined, adult female nude mice; type: functional
[8] = tested on: OVCAR-3; test: In vivo antitumor activity was determined after a dose of 4.5 mg/kg (ip) using hollow fiber assay against OVCAR-3 human ovarian carcinoma cells (ip-implanted fibers); type: functional
[9] = tested on: CH1; test: In vivo antitumor activity was determined after a dose of 4 mg/kg (ip) using hollow fiber assay with (ip)implanted CH1 cells; type: functional, Homo sapiens
Outline: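 CH1 cells trypsinized, seeded at 1 × 10^7 cells/mL into 2-cm PVDF fibers, heat-sealed and incubated 3 days. Fibers then implanted ip in nude mice. Next day a single 4 mg/kg ip dose given, or vehicle (10% DMSO/90% arachis oil). Fibers retrieved six days later; viable cells measured by MTT absorbance at 540 nm and expressed as % treated/control.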

[10] = tested on: SK-OV-3; test: Growth inhibitory activity of compound for 2-h exposure in SKOV-3 cell line; type: functional, cell-based; conditions: Homo sapiens, SK-OV-3, 2 h
Outline: (§2)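 SKOV-3 monolayers treated with serially diluted drug in quadruplicate wells. Drug aspirated after 2, 6 or 24 h and replaced with fresh medium for the rest of a 96-h period. Growth measured by TCA fixation, SRB staining and absorbance at 540 nm. IC50 is the concentration halving mean absorbance relative to untreated controls.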

[11] = Resistance factor was determined using the ratio of resistance of resistant cell line and its parent cell line
[12] = tested on: SK-OV-3; test: Growth inhibitory activity of compound for 6-h exposure in SKOV-3 cell line; type: functional, cell-based; conditions: Homo sapiens, SK-OV-3, 6 h; outline: as §2
[13] = tested on: SK-OV-3; test: Growth inhibitory activity of compound for 96-h exposure in SKOV-3 cell line; type: functional, cell-based; conditions: Homo sapiens, SK-OV-3, 96 h; outline: as §1
[14] = tested on: SK-OV-3; test: Growth inhibitory activity of compound for 24-h exposure in SKOV-3 cell line; type: functional, cell-based; conditions: Homo sapiens, SK-OV-3, 24 h; outline: as §2

Compound | IC50 [1] [µM] | IC50 [2] [µM] | IC50 [3] [µM] | IC50 [4] [µM] | IC50 [10] [µM] | IC50 [12] [µM] | IC50 [13] [µM] | IC50 [14] [µM] | Subcut score [5] | Ip score [6] | Total score [7] | T/C [8] | T/C [9] | RF [11]
CN1CCN(c2ccc3[nH]c(-c4ccc5[nH]c(-c6ccc(O)cc6)nc5c4)nc3c2)CC1 [HOECHST 33258] | > 100 | 9.5 | 26.5 | 12 | – | – | – | – | – | – | – | – | – | –
COc1cccc2c1C(=O)c1c(O)c3c(c(O)c1C2=O)C[C@@](O)(C(=O)CO)C[C@@H]3O[C@H]1C[C@H](N)[C@H](O)[C@H](C)O1 [DOXORUBICIN] | – | – | – | – | – | – | – | – | – | – | – | – | – | 90
Oc1ccc(-c2nc3ccc(-c4ccc5nc(-c6ccc(O)cc6)[nH]c5c4)cc3[nH]2)cc1 | 16 | 2.7 | 1.05 | 4.3 | – | – | – | – | 0 | 10 | 10 | – | – | –

More lines, main results first:

IC50 [1] [µM] | IC50 [2] [µM] | IC50 [3] [µM] | IC50 [4] [µM] | IC50 [10] [µM] | IC50 [12] [µM] | IC50 [13] [µM] | IC50 [14] [µM] | Compound | Subcut score [5] | Ip score [6] | Total score [7] | T/C [8] | T/C [9] | RF [11]
16.5 | 5.1 | 3.8 | 13.5 | – | – | – | – | COc1ccc(-c2nc3cc(-c4ccc5[nH]c(-c6ccc(OC)cc6)nc5c4)ccc3[nH]2)cc1 | 0 | 8 | 8 | – | – | –
0.375 | 0.115 | 0.24 | 0.235 | 0.33 | 0.105 | 0.1 | 0.115 | CN(C)CCCOc1ccc(-c2nc3cc(-c4ccc5nc(-c6ccc(OCCCN(C)C)cc6)[nH]c5c4)ccc3[nH]2)cc1 | 4 | 12 | 16 | 0.56 | 0.79 | 5.8
